The test system of this assay is Leishmania donovani. Nature of the assay: Antileishmanial activity against Leishmania donovani promastigotes after 48 hrs by alamar blue assay. It counts as functional, organism-based. An outline of the steps:
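L. donovani promastigotes grown in RPMI 1640 with 10% fetal calf serum at 26 °C. A 3-day-old culture was diluted to 5 × 10⁵ promastigotes/mL. Drug dilutions were made directly in the cell suspension and incubated 48 h at 26 °C.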

Active and inactive are the calls of the source. The calls are words filed in the database; no cut-off is given here.

Take `O=C(N/N=C/c1ccc([N+](=O)[O-])s1)c1ccc([N+](=O)[O-])cc1`: the IC50 was determined as 2.81 µM and the 90% effect level (IC90) was put at 5.31 µM.

With `O=C(N/N=C/c1ccc([N+](=O)[O-])o1)c1ccc(F)c(F)c1`, the concentration for half-maximal inhibition (IC50) turned out to be 9.49 µM and the IC90 was 25.5 µM. On to `O=C(N/N=C/c1ccc([N+](=O)[O-])s1)c1ccc(Cl)c(Cl)c1`, for which half-maximal inhibition (IC50) required 0.41 µM and the concentration for an effect of 90% (IC90) was determined as 0.87 µM. In the same order, the values of `O=C(N/N=C/c1ccc([N+](=O)[O-])o1)c1ccc([N+](=O)[O-])cc1` are 6.57 µM and 22.4 µM.

On to `Cc1ccc(C(=O)N/N=C/c2ccc([N+](=O)[O-])s2)cc1`, for which the IC50 came out at 4.49 µM and the concentration for an effect of 90% (IC90) came out at 7.95 µM.

`Cc1ccc(C(=O)N/N=C/c2ccc([N+](=O)[O-])o2)cc1` registered a concentration for half-maximal inhibition (IC50) of 11 µM and an IC90 of 28.6 µM. In the same order, the values of `COc1ccc(C(=O)N/N=C/c2ccc([N+](=O)[O-])s2)cc1N` are 4.69 µM and 18.3 µM. In the same order, the values of `O=C(N/N=C/c1ccc([N+](=O)[O-])s1)c1ccc(F)c(Cl)c1` are 1.92 µM and 4.67 µM. Compound `O=C(N/N=C/c1ccc([N+](=O)[O-])o1)c1cccc(O)c1` came in with an IC50 of 10.2 µM and an IC90 of 28 µM. In the same order, the values of `Cc1ccc(C(=O)N/N=C/c2ccc([N+](=O)[O-])s2)cc1O` are 2.3 µM and 4.59 µM. In the same order, the values of `CN(C)c1cccc(C(=O)N/N=C/c2ccc([N+](=O)[O-])o2)c1` are 7.94 µM and 24.2 µM. `O=C(N/N=C/c1ccc([N+](=O)[O-])o1)c1ccc([N+](=O)[O-])c(O)c1`: the IC50 amounted to 9.9 µM and the 90% effect concentration (IC90) was 48.9 µM.

Take `Cc1ccc(C(=O)N/N=C/c2ccc([N+](=O)[O-])s2)cc1N`: the IC50 worked out at 2.24 µM and the 90% effect concentration (IC90) came out at 4.7 µM. In the same order, the values of `O=C(N/N=C/c1ccc([N+](=O)[O-])s1)c1cccc(C(F)(F)F)c1` are 3.79 µM and 6.41 µM. In the same order, the values of `O=C(N/N=C/c1ccc([N+](=O)[O-])s1)c1ccc([N+](=O)[O-])c(O)c1` are 5.45 µM and 18.4 µM. In the same order, the values of `COc1cccc(C(=O)N/N=C/c2ccc([N+](=O)[O-])o2)c1` are 10.4 µM and 26.6 µM. In the case of `NS(=O)(=O)c1cc(C(=O)N/N=C/c2ccc([N+](=O)[O-])o2)ccc1Cl`, the IC50 was found to be 38.5 µM and the IC90 was 88.5 µM. In the same order, the values of `O=C(N/N=C/c1ccc([N+](=O)[O-])s1)c1cccc([N+](=O)[O-])c1` are 2.78 µM and 14.3 µM. In the same order, the values of `O=C(N/N=C/c1ccc([N+](=O)[O-])o1)c1cccc(Cl)c1` are 7.83 µM and 24.2 µM. Regarding `O=C(N/N=C/c1ccc([N+](=O)[O-])s1)c1ccccc1`, the half-inhibitory concentration (IC50) was 6.54 µM and the concentration for an effect of 90% (IC90) amounted to 25.4 µM. As to `COc1ccc(C(=O)N/N=C/c2ccc([N+](=O)[O-])o2)cc1N`, the midpoint of inhibition, the IC50, lay at 16.4 µM and the 90% effect level (IC90) was put at 131 µM. In the same order, the values of `Cc1cccc(C(=O)N/N=C/c2ccc([N+](=O)[O-])s2)c1` are 4.84 µM and 19 µM.

`COc1cc(C(=O)N/N=C/c2ccc([N+](=O)[O-])s2)ccc1C` registered an IC50 of 2.19 µM and an IC90 of 4.39 µM. In the same order, the values of `Nc1cc(C(=O)N/N=C/c2ccc([N+](=O)[O-])o2)ccc1O` are 27 µM and 97.5 µM. In the same order, the values of `O=C(N/N=C/c1ccc([N+](=O)[O-])o1)c1ccc(F)c(Cl)c1` are 6.42 µM and 19.2 µM. For `CN(C)c1ccc(C(=O)N/N=C/c2ccc([N+](=O)[O-])s2)cc1`, the outcome was inactive. For the compound `N=C(N)c1ccc(OCCCCCOc2ccc(C(=N)N)cc2)cc1` [PENTAMIDINE], the half-maximal inhibitory concentration (IC50) was 1.06 µM. Take `O=C(N/N=C/c1ccc([N+](=O)[O-])o1)c1ccc(O)cc1` [NIFUROXAZIDE]: the half-maximal inhibitory concentration (IC50) amounted to 2.4 µM and the IC90 worked out at 17.8 µM. In the same order, the values of `COc1ccc(C(=O)N/N=C/c2ccc([N+](=O)[O-])s2)cc1` are 7.21 µM and 26.2 µM. In the same order, the values of `O=C(N/N=C/c1ccc([N+](=O)[O-])s1)c1cccc(O)c1` are 2.75 µM and 7.55 µM. In the same order, the values of `O=C(N/N=C/c1ccc([N+](=O)[O-])o1)c1cccc(C(F)(F)F)c1` are 10.4 µM and 24.1 µM.

For the compound `Nc1ccc(C(=O)N/N=C/c2ccc([N+](=O)[O-])o2)cc1`, the IC50 was found to be 2.66 µM and the IC90 was 14.6 µM. In the same order, the values of `COc1cc(C(=O)N/N=C/c2ccc([N+](=O)[O-])s2)ccc1[N+](=O)[O-]` are 2 µM and 3.91 µM.

In the case of `O=C(N/N=C/c1ccc([N+](=O)[O-])o1)c1cccc([N+](=O)[O-])c1`, the IC50 is 9.86 µM and the IC90 stood at 26 µM. In the same order, the values of `O=C(N/N=C/c1ccc([N+](=O)[O-])s1)c1ccc(O)cc1` are 0.89 µM and 4.46 µM.

In the case of `O=C(N/N=C/c1ccc([N+](=O)[O-])o1)c1ccc(Cl)c([N+](=O)[O-])c1`, the result was inactive. Consider `O=C(N/N=C/c1ccc([N+](=O)[O-])o1)c1ccc(Cl)cc1`, for which the IC50 worked out at 7.83 µM and the 90% effect concentration (IC90) is 23.8 µM. In the same order, the values of `O=C(N/N=C/c1ccc([N+](=O)[O-])o1)c1ccc(Cl)c(Cl)c1` are 1.68 µM and 26.9 µM.

In turn, `Cc1cccc(C(=O)N/N=C/c2ccc([N+](=O)[O-])o2)c1` had a concentration for half-maximal inhibition (IC50) of 19.8 µM and an IC90 above 36.6 µM. In the same order, the values of `O=C(N/N=C/c1ccc([N+](=O)[O-])s1)c1cccc(Cl)c1` are 2.74 µM and 6.78 µM. In the same order, the values of `COc1cc(C(=O)N/N=C/c2ccc([N+](=O)[O-])o2)ccc1C` are 8.9 µM and 52.8 µM. For the compound `CN(C)c1ccc(C(=O)N/N=C/c2ccc([N+](=O)[O-])o2)cc1`, the result was inactive.

Take `COc1ccc(C(=O)N/N=C/c2ccc([N+](=O)[O-])o2)cc1`: half-maximal inhibition (IC50) required 8.99 µM and the 90% effect concentration (IC90) was 25.9 µM. For `CN(C)c1cccc(C(=O)N/N=C/c2ccc([N+](=O)[O-])s2)c1`, the outcome was inactive. Turning to `Nc1ccc(C(=O)N/N=C/c2ccc([N+](=O)[O-])s2)cc1`, the IC50 is 2.24 µM and the IC90 was above 34.5 µM.

Take `O=C(N/N=C/c1ccc([N+](=O)[O-])s1)c1ccc(C(F)(F)F)cc1`: the 50% inhibitory concentration (IC50) was 0.82 µM and the IC90 was found to be 1.89 µM. In turn, `NS(=O)(=O)c1cc(C(=O)N/N=C/c2ccc([N+](=O)[O-])s2)ccc1Cl` had an IC50 of 8.06 µM and an IC90 of 17.2 µM. In the same order, the values of `O=C(N/N=C/c1ccc([N+](=O)[O-])s1)c1ccc(Cl)cc1` are 1.26 µM and 4.84 µM.

For `O=C(N/N=C/c1ccc([N+](=O)[O-])s1)c1ccc(F)c(F)c1`, the concentration for half-maximal inhibition (IC50) is 2.15 µM and the 90% effect concentration (IC90) was 4.92 µM. In the same order, the values of `COc1cc(C(=O)N/N=C/c2ccc([N+](=O)[O-])o2)ccc1[N+](=O)[O-]` are 7.39 µM and 20.2 µM.

In turn, `O=C(N/N=C/c1ccc([N+](=O)[O-])o1)c1ccc(C(F)(F)F)cc1` had a half-maximal inhibitory concentration (IC50) of 8.86 µM and a concentration for an effect of 90% (IC90) of 24.4 µM.

The compound `O=C(N/N=C/c1ccc([N+](=O)[O-])o1)c1ccccc1` yielded an IC50 of 11.2 µM and an IC90 of 29.7 µM. In the same order, the values of `Cc1ccc(C(=O)N/N=C/c2ccc([N+](=O)[O-])o2)cc1N` are 0.62 µM and 2.88 µM. In the same order, the values of `COc1cccc(C(=O)N/N=C/c2ccc([N+](=O)[O-])s2)c1` are 8.52 µM and 32.8 µM.

As usually defined, the IC50 is the concentration at which inhibition is half-maximal. A word on the IC90: it is the point of the concentration-response curve where the effect stands at 90%. Lower therefore signals an effect from little substance.
